Results published in ChEMBL document CHEMBL4616681, “Discovery of 3-Pyridyl Isoindolin-1-one Derivatives as Potent, Selective, and Orally Active Aldosterone Synthase (CYP11B2) Inhibitors” (J Med Chem, 2020).
Activity calls are given as the source filed them.

What was measured:
[1] = Intrinsic clearance in rat liver microsomes preincubated for 10 mins followed by NADPH regenerating system addition and measured up to 30 mins by LC/MS-MS analysis; assay type: ADME, Microsome
Outline: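 Liver microsomes at 0.5 mg protein/mL in 100 mM potassium phosphate, pH 7.4. Compound preincubated 10 min at 37 °C. Intrinsic clearance scaled using the well-stirred liver model.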

[2] = Protein binding in rat plasma assessed as unbound fraction at 1 uM by micro-equilibrium dialysis based LC-MS/MS analysis; assay type: ADME, cell-free
Outline: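 Equilibrium dialysis of pooled rat or cynomolgus plasma against Soerensen buffer pH 7.4, 12–14 kDa cut-off membrane. Compounds tested in cassettes of 2–5 at 1 μM initial total concentration, with diazepam as control. Dialysis 5 hr at 37 °C under 5% CO₂. Unbound percentage by LC/MS-MS.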

[3] = Selectivity ratio of IC50 for cynomolgus monkey CYP11B1 expressed in human G401 cells to IC50 for cynomolgus monkey CYP11B2 expressed in human G401 cells; assay type: cell-based
Outline: (§1)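 Cells with endogenous FDXR/FDX and no detectable CYP11B activity, stably transfected (CMV promoter, neomycin selection, G-418 400 µg/mL) with CYP11B1 or CYP11B2 of the named species. Assayed in DMEM/F12 with 2.5% charcoal-treated FCS. Substrate 1 µM 11-deoxycorticosterone (B2) or 11-deoxycortisol (B1), 16 hr. Aldosterone or cortisol in supernatant measured by HTRF. IC50 from 4-parameter MMF fit; selectivity factor is the B1/B2 IC50 ratio.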

Cynomolgus monkey [4] = experiment: In vivo inhibition of CYP11B2 in cynomolgus monkey assessed as reduction in ACTH-induced aldosterone at 0.01 to 10 mg/kg, po preincubated for 1 hr followed by ACTH challenge and measured after 60 mins by LC/MS-MS analysis; assay type: functional, organism-based; conditions: Macaca fascicularis
Outline: (§2)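 Cynomolgus monkeys preselected as Synacthen responders (at least 2-fold rise in aldosterone, cortisol and corticosterone). Two animals per group. Oral vehicle or compound at 0.01–10 mg/kg in hydroxyethylcellulose/polysorbate 80/paraben suspension (2 mL/kg) at T=0, then 14.5 µg/kg Synacthen i.m. at 1 hr. EDTA blood drawn from -5 min to 24 h. Plasma steroids measured by LC/MS-MS; data shown 60 min after challenge.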

Cynomolgus monkey [5] = experiment: In vivo inhibition of CYP11B2 in cynomolgus monkey assessed as reduction in ACTH-induced 11-deoxycorticosterone at 0.01 to 10 mg/kg, po preincubated for 1 hr followed by ACTH challenge and measured after 60 mins by LC/MS-MS analysis; assay type: functional, organism-based; conditions: Macaca fascicularis; outline: as §2
Cynomolgus monkey [6] = experiment: In vivo inhibition of CYP11B1 in cynomolgus monkey assessed as reduction in ACTH-induced cortisol at 0.01 to 1 mg/kg, po preincubated for 1 hr followed by ACTH challenge and measured after 60 mins by LC/MS-MS analysis; assay type: ADME, organism-based, Macaca fascicularis; outline: as §2
[7] = Inhibition of cynomolgus monkey CYP11B2 expressed in human G401 cells using 1-deoxycorticosterone as substrate by HTRF assay; assay type: cell-based, Macaca fascicularis; conditions: g-401; outline: as §1
[8] = target: T1, Cytochrome P450 11B2, mitochondrial (Homo sapiens, UniProt P19099); experiment: Inhibition of CYP11B2 in H295R cell assessed as reduction in aldosterone by LC/MS-MS method
T1 sequence (P19099 whole entry): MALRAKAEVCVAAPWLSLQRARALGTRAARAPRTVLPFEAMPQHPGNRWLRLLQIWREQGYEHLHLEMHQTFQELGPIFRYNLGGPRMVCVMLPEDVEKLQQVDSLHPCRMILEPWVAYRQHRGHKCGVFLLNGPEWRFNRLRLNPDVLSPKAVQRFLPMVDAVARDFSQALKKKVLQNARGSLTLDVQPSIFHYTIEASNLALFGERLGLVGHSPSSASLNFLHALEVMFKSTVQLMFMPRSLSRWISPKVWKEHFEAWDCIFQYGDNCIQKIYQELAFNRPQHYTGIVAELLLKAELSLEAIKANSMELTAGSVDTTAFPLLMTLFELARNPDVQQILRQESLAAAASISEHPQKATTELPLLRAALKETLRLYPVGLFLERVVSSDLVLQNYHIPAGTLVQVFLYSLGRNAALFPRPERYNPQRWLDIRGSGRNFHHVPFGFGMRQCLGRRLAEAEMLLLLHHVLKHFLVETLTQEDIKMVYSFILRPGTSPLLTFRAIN

predicted hepatic clearance (CLH) [1]: 5 mL/min/kg
fraction unbound at 1 µM [2]: 0.052
IC50 [7]: 2 nM
IC50 [8]: < 1 nM
SMILES: CCS(=O)(=O)N1CC(Oc2cncc(N3C(=O)c4ccc(Cl)cc4C3(C)C)c2)C1
Ratio IC50 [3]: 664
inhibition (Cynomolgus monkey [4]): Active
inhibition (Cynomolgus monkey [5]): inactive
Activity (Cynomolgus monkey [6]): Non-Toxic
